# STAT1 activator: STAT1 signaling activation; NIH 3T3 STAT1-luciferase reporter, IFN-gamma, luminescence; 100% = IFN-gamma alone, no compound; activation (% of control), % at 5.5 µM; actives 2.6% (n = 200,000); AID 932;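 active means activation above the screen-wide mean activation plus 3 SD, cut at about 130% in these data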;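 further: raw ratio to IFN-gamma control signal so 100% means no change and 0% no light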
# NF-kB neuron act: NF-kB expression increase, human neuronal cells; actives 1.6% (n = 190,000); fold change at 12.5 µM; NF-kB reporter expression; active compounds read high; in the data active means fold change above about 3.3
# APP 5'UTR act: activates APP 5'UTR luciferase reporter. SH-SY5Y APP 5'UTR luciferase reporter, luminescence; zero percent = DMSO vehicle wells. activation, % at 2 µM. actives 1% (n = 190,000). AID 1276;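 active means activation above a set limit, based on mean plus 3 SD of controls, cut at about 140% in these data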
# FLuc act counter: affects firefly luciferase, flagging false hits in luciferase stimulation screens; ATPlite luciferase biochemical, luminescence, 10 min; 0 = ATP-free wells, 1 = DMSO control; activation factor at 10 µM; 200,000 tested, under 10 active; AID 1027;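 active means luciferase activation factor, scaled between plate controls, of at least 2 with compound at 10 µM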
# Target sequence (P08659 whole entry, looked up): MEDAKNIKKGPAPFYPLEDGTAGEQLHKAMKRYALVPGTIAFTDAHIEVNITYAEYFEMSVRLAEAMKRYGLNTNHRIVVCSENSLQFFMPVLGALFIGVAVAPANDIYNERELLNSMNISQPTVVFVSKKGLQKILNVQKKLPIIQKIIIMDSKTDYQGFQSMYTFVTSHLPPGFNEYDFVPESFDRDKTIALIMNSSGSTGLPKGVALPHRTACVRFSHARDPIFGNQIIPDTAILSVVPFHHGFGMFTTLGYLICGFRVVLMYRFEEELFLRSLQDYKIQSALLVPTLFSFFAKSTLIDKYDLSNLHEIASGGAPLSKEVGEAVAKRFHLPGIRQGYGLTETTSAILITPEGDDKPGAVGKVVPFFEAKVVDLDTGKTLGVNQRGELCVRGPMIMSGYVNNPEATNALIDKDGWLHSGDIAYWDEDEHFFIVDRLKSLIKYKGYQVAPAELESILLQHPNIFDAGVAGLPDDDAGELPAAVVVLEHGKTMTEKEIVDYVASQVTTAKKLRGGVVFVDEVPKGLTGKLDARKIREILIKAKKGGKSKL
#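 Material: Luciferase/luciferin reagent mix | Doses: Test compounds dosed from 2 mM stocks in 100% DMSO | Timing: 10 min incubation after luciferase reagent addition, room temperature | Measured by: Luminescence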
# FLuc inh counter: counter-screen for luciferase assay inhibitors: firefly luciferase inhibition; P08659; ATPLite firefly luciferase biochemical luminescence, 10 min; inhibition, % at 10 µM; actives 1.5% (n = 200,000);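 active means inhibition above about 50% when tested at 10 µM, limit read from the data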
# * hit, by the source's call; · = no result given. Shown are actives, neighbours in structure and some others; about 4.1% of the full set was active somewhere.
SMILES,STAT1 activator,NF-kB neuron act,APP 5'UTR act,FLuc act counter,FLuc inh counter
CCOc1ccc(N=Cc2c(C)[nH]n(-c3nc4ccccc4[nH]3)c2=O)cc1,82.8,0.82,-4.7,0.3,69.5*
CCOC(=O)COc1ccc2c3c(c(=O)oc2c1C)CCC3,91.9,4.78*,5.5,1,-0.2
COc1cccc(Cn2cc(C(=O)NCCN(C)C)nn2)c1,103.4,1.37,13.8,1,-0.7
COc1ccc(N=Cc2c(O)c3ccccc3oc2=O)cc1,139.8*,0.93,13.7,0.1,88.2*
Cc1cc(F)ccc1S(=O)(=O)N1CCCOC1CNC(=O)C(=O)NCc1ccco1 (stereo not drawn),94.5,1.03,-3.1,1.1,-5.3
COCCNc1cc(C)nc2cc(-c3ccc(C)cc3)nn12,119.4,1.52,4.0,0.7,34.8
CS(=O)(=O)NN1C(=O)c2ccccc2NC1c1cccs1 (stereo not drawn),107.2,0.99,-2.7,1,-4.8
C/C(=N\NC(=O)c1ccccc1)c1ccccc1Br,116.5,1.88,27.5,1,3.0
O=C(CCN1C(=O)c2cccc3cccc(c23)C1=O)NCc1ccco1,109.4,0.97,9.7,1,-4.8
CC(C)C(=O)Nc1cccc(C(=O)Nc2ccccc2C(=O)O)c1,86.7,1.12,-4.8,0.4,60.6*
COc1ccc(OCCOC(=O)Nc2ccccc2)cc1,97.9,0.86,4.4,1.1,-5.8
Cc1cc(C)nc(NS(=O)(=O)c2ccc(NC(=O)CN3C(=O)c4ccccc4C3=O)cc2)n1,106.4,1.33,·,1.1,-10.4
Cc1nc2ccc(-c3nc4cc(N)ccc4o3)cc2[nH]1,116.4,1.66,-21.5,0.2,78.5*
N/C(=N\OC(=O)c1ccc2ccccc2c1)c1ccc(Br)cc1,105.2,1.1,11.1,1,-0.6
Cn1cccc1/C=C1/SC(=O)N(CC(=O)N2CCCC2)C1=O,96.5,1.25,5.1,1.1,-6.6
Cc1cc(N/N=C/c2ccccc2Cl)nc(NCc2ccccc2)n1,99.9,0.75,4.3,0.4,59.8*
Nc1n[nH]c(N)c1N=Nc1ccc(Cl)cc1,110.6,1.39,30.1,1,2.2
O=C(Nc1ccc(Cl)c(Cl)c1)Nc1ccccc1C(=O)O,140.3*,7.74*,214.9*,0.3,66.7*
O=S(=O)(N/N=C/c1ccc(OC2CSC2)cc1)c1ccccc1,102.6,0.98,-1.8,1,-4.2
Cn1c(NC(=O)CCC2CCCCC2)cc(=O)n(C)c1=O,147.8*,3.8*,131.3,0.9,8.9
Cc1ccc(/C(N)=N/OC(=O)Cc2cccs2)cc1,149.6*,2.72,107.5,0.9,14.7
Cn1c(=O)n(C)c2cc(NC(=O)c3cc4ccccc4o3)ccc21,99.6,0.63,21.4,1,4.2
CC(C)CCn1c(SCC(=O)OCn2nnc3ccccc3c2=O)nc2ccccc2c1=O,96.4,0.77,17.2,1,-3.2
Cc1ccc(NC(=O)NCCCc2ccccc2)cc1,102.1,1.55,41.2,1,-0.3
Nc1nc2ccccc2n1C(=O)c1ccccc1,72.9,3.2,161.3*,0.1,89.9*
SMILES,STAT1 activator,NF-kB neuron act,APP 5'UTR act,FLuc act counter,FLuc inh counter
Cc1cc(C)cc(NC(=S)/N=C(\N)Nc2nc(C)c3ccccc3n2)c1,87.5,1.03,-2.3,1,-3.8
COc1ccc(-c2cn3cc(C(F)(F)F)cc(Cl)c3n2)cc1,150.0*,9.03*,149.7*,0.7,33.7
Cc1nc2ccccc2c2oc(C(=O)N3CCc4ccccc43)cc12,110.2,0.81,10.0,1.1,-5.7
CC(=O)Nc1cccc(Oc2ccc(-c3noc(C)n3)cc2)c1,138.4*,2.56,89.1,0.8,21.2
CN(CCC#N)c1ccc(/C=C(\C#N)c2ccccn2)cc1,140.7*,2.92,179.9*,0.1,87.6*
O=C(Nc1ccncc1)c1cccs1,95.2,0.99,-8.8,1,-1.2
Cc1cccc(NC(=O)c2ccc(COc3ccc4ccccc4c3)o2)n1,144.8*,2.3,21.4,1.1,-5.3
Cc1ccc(NC(=O)CCn2nnc3ccccc32)cc1,130.5*,2.21,19.9,1.1,-5.3
Cc1ccsc1/C=N\NC(=O)Cn1nnc2ccccc21,90.5,1.88,-0.1,1.1,-5.0
CCOc1ccccc1NC(=S)N(Cc1cc2ccc(C)cc2[nH]c1=O)CC1CCCN1CC (stereo not drawn),84.2,1.06,-8.0,1,0.5
CCOC(=S)SCc1cn2cccc(C)c2n1,94.9,3.81*,12.5,1,0.9
CC(C)CNC(=O)C(=O)N/N=C/c1cccs1,113.4,1.48,11.2,1,0.7
Cn1c(=O)c2c(nc3sccn32)n(C)c1=O,109.6,1.23,8.0,1,-4.8
COc1ccc(-c2cc(-c3ccc(C)cc3)nc(SCc3nnc(-c4ccccc4)o3)c2C#N)cc1OC,98.5,1.03,8.4,1,-2.8
S=C(c1ccc(-c2ccccc2Cl)o1)N1CCOCC1,119.2,2.51,35.5,0.7,25.4
Cc1ccc2nc(-c3ccc(NC(=O)CSc4nccc(=O)[nH]4)cc3)sc2c1,134.5*,1.89,143.8*,0.6,37.5
CC1=NC(=O)C(N=Nc2ccccc2)N1c1ccccc1 (stereo not drawn),121.0,4.38*,51.1,0.9,7.7
Cn1c(-c2cccs2)nc2ccccc21,142.3*,1.42,48.4,0.8,24.0
Cn1c(=O)c2c(nc(SCC(=O)N3CCc4ccccc43)n2Cc2ccc(F)cc2)n(C)c1=O,98.6,·,-7.3,·,·
O=C(Cc1sc(Nc2ccccc2)nc1-c1ccccc1)NCc1ccccn1,130.4*,1.37,8.2,1,1.8
CCOC(=O)N1CCC(NC(=O)c2cc(C(=O)Nc3ccc(S(=O)(=O)N4CCCCC4)cc3)ccc2CO)CC1,90.8,1.18,7.1,1,-0.6
Cc1cc(C)nc(Sc2ncnc(N)c2[N+](=O)[O-])n1,93.2,1.24,-7.7,1.1,-5.2
c1cncc(-c2nnc(-c3cccs3)o2)c1,123.2,1.23,-1.9,1,-1.9
Cc1cc(C)cc(N=Cc2c(O)c3ccccc3oc2=O)c1,106.9,1.33,1.4,1,-2.1
COC(=O)c1ccc(-c2nc(-c3cccs3)no2)cc1,52.7,1.01,136.0*,0.3,71.9*
SMILES,STAT1 activator,NF-kB neuron act,APP 5'UTR act,FLuc act counter,FLuc inh counter
COc1ccc(C(=O)NCCNC(=O)c2cc(OCC(F)(F)F)ccc2OCC(F)(F)F)cc1,101.6,1.03,-14.4,1,-4.4
COc1ccc(NC(=O)c2csc3c2CCCC3)cc1,141.5*,7.31*,159.3*,0.7,29.1
Cc1ccc(S(=O)(=O)Cn2nnnc2CN2CCCC3(CCCCC3)C2)cc1,103.3,0.79,6.2,1.1,-7.0
CCc1ccc2c(c1)C1(NN=C(c3ccc(C)cc3)S1)C(=O)N2 (stereo not drawn),102.1,0.87,46.2,1,3.2
c1ccc(COc2ccc(OCCCn3cncn3)cc2)cc1,113.8,5.29*,136.4*,0.5,46.2
O=C(Cc1cccs1)Nc1ccc(-c2nc3ccccc3[nH]2)cc1,145.3*,2.67,151.7*,0.5,46.9
COc1ccc(OC)c(Cc2nnc(CCC(=O)N3CCCCC3c3nccs3)o2)c1 (stereo not drawn),134.4*,2.31,35.1,1,-1.6

# Screening results as filed in PubChem BioAssay.
